Experimental data: article PMC6534466 (European journal of pharmacology, 2019)
Where two headings read alike, the source gives them in different places.

How the values were obtained:
[1] = system: ERK1/2 phosphorylation (cannabinoid CB2 receptor-induced); assay: ERK1/2 phosphorylation immunoblot in CB2-transfected HEK293 cells; format: cell-based; conditions: 1.0 μM compound, 5 min; for ERK1/2 phosphorylation in the presence of PTX: 10 ng/ml PTX pretreatment 16 h; for ERK1/2 phosphorylation, fold increase above vehicle: without PTX
Procedure, shortened: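 HEK293 cells were transfected with CB2 DNA by Lipofectamine 2000, then pretreated 24 h later in DMEM with or without 10 ng/ml pertussis toxin for 16 h. They were exposed 5 min at 37°C to 1.0 µM test compound; vehicle was DMSO on CB2-transfected cells. Lysates were immunoblotted for phospho-p44/42 and phospho-MEK with chemiluminescent detection. Statistics: one-way ANOVA with Tukey test.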

Jurkat cells = assay: Jurkat cell proliferation; format: cell-based, human; conditions: 72 h; for Cell proliferation inhibition: Jurkat cells, relative to DMSO
Procedure, shortened: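 Jurkat cells (T-lymphoblastic leukaemia, endogenous CB2) at passage 4–12 were grown in RPMI 1640 with 10% FBS and 1% antibiotic-antimycotic at 37°C and 5% CO2. Cells were plated at 10^5 cells/ml and given test compound in RPMI (DMSO vehicle) for 70 h. CellTiter 96 AQueous One was then added for 2 h and A490 read. Percent inhibition was taken relative to DMSO. Triplicate; mean ± S.E.M.; one-way ANOVA with Tukey.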

cannabinoid CB2 receptor [2] = biological target: T1, cannabinoid CB2 receptor (Homo sapiens, UniProt P34972); assay: Radioligand competition binding with [3H]CP55,940, CB2
T1 sequence (P34972 whole entry): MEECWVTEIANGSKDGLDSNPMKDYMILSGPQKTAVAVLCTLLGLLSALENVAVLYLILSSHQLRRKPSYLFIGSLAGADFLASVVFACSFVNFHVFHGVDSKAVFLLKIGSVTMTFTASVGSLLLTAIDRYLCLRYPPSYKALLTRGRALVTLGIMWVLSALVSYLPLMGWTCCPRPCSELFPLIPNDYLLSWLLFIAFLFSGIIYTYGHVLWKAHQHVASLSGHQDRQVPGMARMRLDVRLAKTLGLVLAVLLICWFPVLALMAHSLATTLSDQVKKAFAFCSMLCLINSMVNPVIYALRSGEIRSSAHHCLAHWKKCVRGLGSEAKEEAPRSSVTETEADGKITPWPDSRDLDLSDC

cannabinoid CB2 receptor [3] = biological target: T1, cannabinoid CB2 receptor; assay: [35S]GTPγS binding stimulation; format: biochemical
cannabinoid CB2 receptor [4] = biological target: T1, cannabinoid CB2 receptor; conditions: read-out: EC50, cAMP accumulation screen; prior screen; ref Ogawa et al., 2017; cited from earlier work
cannabinoid CB2 receptor [5] = biological target: T1, cannabinoid CB2 receptor; conditions: read-out: Ki, cannabinoid CB2 receptor, ref Huffman et al., cited from earlier work
cannabinoid CB1 receptor = cannabinoid CB1 receptor (Homo sapiens, UniProt P21554); conditions: read-out: Ki, cannabinoid CB1 receptor, ref Huffman et al., cited from earlier work
Chain of cannabinoid CB1 receptor (P21554 whole entry): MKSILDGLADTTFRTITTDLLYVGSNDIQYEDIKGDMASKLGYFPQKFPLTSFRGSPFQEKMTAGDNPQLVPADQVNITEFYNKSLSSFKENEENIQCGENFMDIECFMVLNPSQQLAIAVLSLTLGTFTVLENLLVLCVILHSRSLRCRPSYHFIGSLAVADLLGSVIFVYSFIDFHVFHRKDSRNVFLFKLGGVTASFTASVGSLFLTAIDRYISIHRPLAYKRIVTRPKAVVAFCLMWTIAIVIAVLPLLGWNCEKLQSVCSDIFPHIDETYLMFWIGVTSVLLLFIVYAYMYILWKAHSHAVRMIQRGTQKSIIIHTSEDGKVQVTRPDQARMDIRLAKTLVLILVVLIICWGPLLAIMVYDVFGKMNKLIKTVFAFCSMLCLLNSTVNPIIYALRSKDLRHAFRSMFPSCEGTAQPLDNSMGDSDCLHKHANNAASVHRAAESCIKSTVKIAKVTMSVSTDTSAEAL

[6] = Homo sapiens, Jurkat, read-out: Cell proliferation inhibition

SMILES | ERK1/2 phosphorylation in the presence of PTX [1] | ERK1/2 phosphorylation, fold increase above vehicle [1] | Ki (cannabinoid CB2 receptor [2]) | EC50 (cannabinoid CB2 receptor [3]) | EC50 (cannabinoid CB2 receptor [4]) | other results
CCOC(=O)c1ccccc1NC(=O)CN(c1cccc(C)c1C)S(=O)(=O)c1ccccc1 [ABK5, ethyl 2-(2-(N-(2,3-dimethylphenyl)phenylsulfonamido)acetamido)benzoate] | prevented by the addition of PTX | induce ERK1/2 phosphorylation | – | – | – | inhibition at 0.1 µM (Jurkat cells; [6]): 15 ± 2%; inhibition at 10 µM (Jurkat cells; [6]): 20 ± 1%
COC(=O)c1ccccc1NC(=O)CN(c1ccccc1OC)S(=O)(=O)c1ccc(C)cc1 [ABK6, benzoic acid, 2-[[2-[(2-methoxyphenyl)[(4-methylphenyl)sulfonyl]amino]acetyl]amino]-, methyl ester] | prevented by the addition of PTX | induce ERK1/2 phosphorylation | 102 ± 7 nM | 13 ± 4 nM | 2 nM | –
CCC(C(=O)Nc1sc2c(c1C(N)=O)CCCCCC2)c1ccccc1 (centres unmarked) [ABK7, 2-(2-phenylbutanamido)-4,5,6,7,8,9-hexahydrocycloocta[b]thiophene-3-carboxamide] | prevented by the addition of PTX | induce ERK1/2 phosphorylation | 317 ± 117 nM | 31 ± 14 nM | 32 nM | –
CCCCCCC(C)(C)c1ccc([C@@H]2C[C@H](O)CC[C@H]2CCCO)c(O)c1 [CP55,940, reference compound] | – | – | – | – | – | Cell proliferation inhibition (Jurkat cells; 0.1 μM): 7±3%; Cell proliferation inhibition (Jurkat cells; 10 μM): 26±8%
CCCCCCC(C)(C)c1ccc2c(c1)OC(C)(C)[C@@H]1CC=C(CO)C[C@@H]21 [JWH-051] | – | – | – | – | – | Ki (cannabinoid CB2 receptor [5]; 1996): 0.032 nM; Ki (cannabinoid CB1 receptor; 1996): 1.2 nM
CCCC(C)(C)c1ccc2c(c1)OC(C)(C)[C@@H]1CC=C(C)C[C@@H]21 [JWH-133] | – | – | – | – | – | Ki (cannabinoid CB2 receptor [5]; 1999): 3.4 nM; Ki (cannabinoid CB1 receptor; 1999): 677 nM
